This note sets out measurements from ChEMBL document CHEMBL5252510, “A Novel Potent Oral Series of VEGFR2 Inhibitors Abrogate Tumor Growth by Inhibiting Angiogenesis” (J Med Chem, 2016).

A short description of series [1]: Half life in Sprague-Dawley rat at 50 mg/kg, po measured upto 24 hrs by HPLC/UV analysis. The class given is ADME, organism-based. The settings on record: in vivo. Put shortly:
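Female Sprague Dawley rats, 8 weeks old, catheterized. Oral suspension in 0.5 % carboxymethyl cellulose at 50 mg/kg, n=3. Bioavailability taken against 3 mg/kg iv. Plasma sampled 5 min–24 h. Cmax and AUC(0–∞) dose-normalized.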

Series [2] has as its target Vascular endothelial growth factor receptor 2 (Homo sapiens, UniProt P35968). Briefly: Inhibition of VEGF-induced human VEGFR2 autophosphorylation transfected in CHO cells measured after 2 hrs by chemiluminescence assay. The class given is cell-based.
In series [3] the target is Angiopoietin-1 receptor (Homo sapiens) (UniProt Q02763). Briefly: Inhibition of human recombinant GST-fused TIE2 expressed in baculovirus expression system using poly-Glu-Tyr (4:1) as substrate measured after 10 mins in presence of gamma-[33P]-ATP by scintillation counting analysis. Put shortly: (§1)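 GST-fused kinase domains were expressed in baculovirus and purified on glutathione-Sepharose. 10 min at ambient temperature, stopped with EDTA. Filter binding and scintillation counting. IC50 by linear regression of percent inhibition.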
Angiopoietin-1 receptor (Homo sapiens), sequence (Q02763 whole entry, the tested form may be a part): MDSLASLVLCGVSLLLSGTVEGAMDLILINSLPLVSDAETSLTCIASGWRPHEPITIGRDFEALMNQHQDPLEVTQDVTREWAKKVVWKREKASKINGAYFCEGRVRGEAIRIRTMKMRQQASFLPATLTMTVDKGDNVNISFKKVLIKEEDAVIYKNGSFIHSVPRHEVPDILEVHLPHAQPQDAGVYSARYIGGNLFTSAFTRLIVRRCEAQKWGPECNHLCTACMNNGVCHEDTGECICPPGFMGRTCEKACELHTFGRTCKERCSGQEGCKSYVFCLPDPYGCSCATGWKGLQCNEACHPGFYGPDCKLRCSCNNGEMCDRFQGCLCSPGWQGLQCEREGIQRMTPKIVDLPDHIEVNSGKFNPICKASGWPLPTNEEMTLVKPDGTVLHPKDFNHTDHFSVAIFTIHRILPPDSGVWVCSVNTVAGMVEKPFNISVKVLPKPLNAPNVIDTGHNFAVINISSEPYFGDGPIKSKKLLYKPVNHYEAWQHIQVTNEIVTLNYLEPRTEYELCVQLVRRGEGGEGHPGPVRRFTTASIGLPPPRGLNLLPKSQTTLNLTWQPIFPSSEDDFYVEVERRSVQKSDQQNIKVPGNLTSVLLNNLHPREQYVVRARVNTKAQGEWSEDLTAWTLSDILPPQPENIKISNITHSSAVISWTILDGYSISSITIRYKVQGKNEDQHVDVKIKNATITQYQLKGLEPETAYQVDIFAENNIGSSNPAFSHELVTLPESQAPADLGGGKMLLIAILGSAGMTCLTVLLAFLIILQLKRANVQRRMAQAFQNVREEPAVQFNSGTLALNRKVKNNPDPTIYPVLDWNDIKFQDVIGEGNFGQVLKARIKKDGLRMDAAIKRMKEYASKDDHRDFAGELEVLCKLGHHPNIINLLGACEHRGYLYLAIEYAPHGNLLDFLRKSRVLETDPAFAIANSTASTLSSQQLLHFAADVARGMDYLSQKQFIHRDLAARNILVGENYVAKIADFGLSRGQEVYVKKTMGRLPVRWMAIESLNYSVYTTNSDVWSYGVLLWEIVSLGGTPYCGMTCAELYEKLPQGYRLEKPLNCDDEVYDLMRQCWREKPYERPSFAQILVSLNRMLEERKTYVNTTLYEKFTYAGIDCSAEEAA

Series [4] concerns the target Proto-oncogene tyrosine-protein kinase receptor Ret (Homo sapiens, UniProt P07949). Briefly: Inhibition of human recombinant GST-fused RET expressed in baculovirus expression system using poly-Glu-Tyr (4:1) as substrate measured after 10 mins in presence of gamma-[33P]-ATP by scintillation counting analysis. Put shortly:
as §1

A short description of series [5]: Clearance in OFA rat at 1 mg/kg, iv measured upto 24 hrs by HPLC/UV analysis. The series is classed as ADME, organism-based. The settings on record: in vivo. In outline:
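Catheters were placed in the femoral artery and vein of female OFA rats, followed by 96 h recovery. IV doses went into the femoral vein: 2.5 mg/kg in ethanol/dimethylisosorbide/PEG400/5 % glucose (10/15/35/40), or 1 mg/kg in NMP/PEG200 (30:70). Plasma samples at 5, 15, 30 min and 1, 2, 4, 6, 8, 24 h. Parameters reported over 24 h. n=2–4.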

For series [6], the target named is Platelet-derived growth factor receptor beta (Homo sapiens, UniProt P09619). The series can be described thus: Inhibition of PDGFR (unknown origin) autophosphorylation expressed in mouse BALB/3T3 clone A31 cells by ELISA-based assay. The class given is cell-based. In outline:
(§2)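 Cells were stimulated with the respective ligand. Receptor tyrosine kinase autophosphorylation in the presence of compound was quantified by ELISA.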
In general terms: An ELISA detects its analyte on a solid surface through an enzyme-linked reagent.

The target in series [7] is Receptor tyrosine-protein kinase erbB-2 (Homo sapiens, UniProt P04626). The series can be described thus: Inhibition of ERBB2 (unknown origin) autophosphorylation expressed in human BT-474 cells by ELISA-based assay. The series is classed as cell-based. In outline: as §2
In the next series the target is Insulin receptor (Homo sapiens, UniProt P06213). The series can be described thus: Inhibition of INSR (unknown origin) autophosphorylation expressed in […] by ELISA-based assay. The class given is cell-based. Put shortly:
as §2

The target of series [8] is Insulin-like growth factor 1 receptor (Homo sapiens, UniProt P08069). Briefly: Inhibition of IGF1R (unknown origin) autophosphorylation expressed in […] by ELISA-based assay. The class given is cell-based. In outline:
as §2

Series [9] is described as follows: Tmax in OFA rat at 3 mg/kg, po measured upto 24 hrs by HPLC/UV analysis. The class given is ADME, organism-based. The settings on record: in vivo. Put shortly: (§3)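 Female OFA rats, femoral artery/vein catheterized and recovered 96 h. Oral gavage of a micronized suspension in 0.5 % carboxymethyl cellulose at 25 or 3 mg/kg. Bioavailability taken against femoral-vein iv dosing. Plasma sampled 5 min–24 h (9 time points).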

Series [10] deals with Mus musculus. Briefly: Anti-angiogenesis activity in FVB mouse model assessed as inhibition of VEGF-induced tissue weight at 0.3 mg/kg, po qd treated for 4 to 6 hrs prior to chamber implantation and continuing for 4 days measured after 24 hrs post last dose. The series is classed as functional, organism-based. Particulars: time 5.0 day. Put shortly:
(§4)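 Female FVB mice (18-20 g), porous chambers with VEGF (2 μg/mL) in 0.8 % w/v agar containing heparin 20 U/mL implanted s.c. in flank; compound p.o. once daily in 100 % PEG200 (5 mL/kg) from 4-6 h before implantation for 4 days; tissue removed 24 h after last dose, weighed, lysate assayed for TIE-2 by sandwich ELISA; n=6 per dose, mean ± SEM.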

Series [11] has as its system Mus musculus. Briefly: Anti-angiogenesis activity in FVB mouse model assessed as inhibition of VEGF-induced tissue TIE-2 level at 0.3 mg/kg, po qd treated for 4 to 6 hrs prior to chamber implantation and continuing for 4 days measured after 24 hrs post last dose by ELISA analysis. The series is classed as functional, organism-based. The settings on record: time 5.0 day. Put shortly: as §4

For the next series, the system named is B16-BL6. Briefly: Antitumor activity against mouse B16-BL6 cells implanted in C57BL/6jNpa mouse assessed as primary tumor growth inhibition by measuring T/C ratio at 1 mg/kg, po qd started on day 7 post implantation measured after 21 days. Particulars: time 7-21 day.
Series [12] is filed under the species Mus musculus. The series can be described thus: Antiangiogenic activity in C57BL/6jNpa mouse harbouring mouse B16-BL6 cells assessed as reduction in K-trans level measured after 3 days by DCE-MRI assay relative to control. The series is classed as functional. More on the design: scale not given: the % may be the effect or the level left. Particulars: time 3 day. Put shortly:
(§5)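 C57BL/6JNpa mice bearing B16/BL6 cervical lymph-node metastases, at least 8 per group, anaesthetized and given contrast agent; DCE-MRI Ktrans and iAUEC (permeability) and Vp (plasma volume) measured before and again after daily treatment; change per mouse recorded, mean ± SEM, one-way ANOVA with Holm-Sidak comparisons versus vehicle.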

Series [13] is filed under the species Mus musculus. The series can be described thus: Antiangiogenic activity in C57BL/6jNpa mouse harbouring mouse B16-BL6 cells assessed as reduction in iAUEC level by measuring T/C ratio measured after 3 days by DCE-MRI assay. The class given is functional. Particulars: time 3 day. In outline:
as §5

Series [14] in a line: Antitumor activity against rat BN472 cell implanted in Brown-Norway rat assessed as tumor growth inhibition by measuring T/C ratio at 3 mg/kg, po qd measured upto 14 days. The series is classed as functional. The settings on record: time <= 14 day. In outline: (§6)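 Female Brown-Norway rats (160-180 g) given 3 mm³ BN472 tumor fragments in mammary fat pads; at about 200 mm², randomized into groups of 7-8 and dosed orally with compound or PEG300 vehicle over 14 days; tumor growth followed, T/C computed; significance by 2-way RM-ANOVA.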

In series [15] the test system is BN472 cell. The series can be described thus: Antitumor activity against rat BN472 cell implanted in Brown-Norway rat assessed as reduction in cell growth at 3 mg/kg, po qd measured upto 14 days by Ki67 staining based microscopic analysis. The class given is functional, organism-based. Particulars: time <= 14.0 day. In outline: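 BN472-bearing Brown-Norway rats dosed orally; Hoechst dye i.v. shortly before sacrifice to mark perfused vessels; tumors cryosectioned at 10 micron, blocked in 10 % goat serum/0.1 % Triton X-100, stained with rabbit anti-Ki67 (1:200) or anti-caspase 3 (1:10) and fluorescent secondary antibodies; fluorescence microscopy.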

Series [16] deals with BN472 cell. The series can be described thus: Induction of apoptosis in rat BN472 cell implanted in Brown-Norway rat assessed as effect on caspase 3 level at 3 mg/kg, po qd measured upto 14 days by microscopic analysis. The class given is functional, organism-based. The settings on record: time <= 14.0 day. In outline: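 BN472 fragments were grown in mammary fat pads of female Brown-Norway rats and dosed orally for 14 days. Hoechst dye was given i.v. 2 min before sacrifice. Excised tumors were cut as 10 micron frozen sections, blocked with 10 % normal goat serum/0.1 % Triton X-100 and stained with rabbit anti-rat caspase 3 (1:10), then a TRITC or FITC secondary. Read by fluorescence microscopy.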

The nature of series [17]: Antitumor activity against rat BN472 cell implanted in Brown-Norway rat assessed as T/C ratio at 1 mg/kg, po qd measured upto 14 days. The class given is functional. The settings on record: time <= 14 day. In outline:
as §6

A short description of series [18]: Dose normalized Cmax in OFA rat at 25 mg/kg, po measured upto 24 hrs by HPLC/UV analysis. The class given is ADME, organism-based. Particulars: in vivo. Put shortly:
as §3

Molecules are shown by their SMILES. The source made the active and inactive calls. The rule behind the calls is not given here. Some results are limits rather than exact numbers.

Usually half-life stands for how long it takes for the measured level to halve. As a reminder, the IC50 is the concentration at which inhibition is half-maximal. What is called clearance is a measure of how efficiently the substance is removed, as volume per time. By Tmax is commonly meant the time from dosing to the highest level.

Proto-oncogene tyrosine-protein kinase receptor Ret, sequence (P07949 whole entry, the tested form may be a part): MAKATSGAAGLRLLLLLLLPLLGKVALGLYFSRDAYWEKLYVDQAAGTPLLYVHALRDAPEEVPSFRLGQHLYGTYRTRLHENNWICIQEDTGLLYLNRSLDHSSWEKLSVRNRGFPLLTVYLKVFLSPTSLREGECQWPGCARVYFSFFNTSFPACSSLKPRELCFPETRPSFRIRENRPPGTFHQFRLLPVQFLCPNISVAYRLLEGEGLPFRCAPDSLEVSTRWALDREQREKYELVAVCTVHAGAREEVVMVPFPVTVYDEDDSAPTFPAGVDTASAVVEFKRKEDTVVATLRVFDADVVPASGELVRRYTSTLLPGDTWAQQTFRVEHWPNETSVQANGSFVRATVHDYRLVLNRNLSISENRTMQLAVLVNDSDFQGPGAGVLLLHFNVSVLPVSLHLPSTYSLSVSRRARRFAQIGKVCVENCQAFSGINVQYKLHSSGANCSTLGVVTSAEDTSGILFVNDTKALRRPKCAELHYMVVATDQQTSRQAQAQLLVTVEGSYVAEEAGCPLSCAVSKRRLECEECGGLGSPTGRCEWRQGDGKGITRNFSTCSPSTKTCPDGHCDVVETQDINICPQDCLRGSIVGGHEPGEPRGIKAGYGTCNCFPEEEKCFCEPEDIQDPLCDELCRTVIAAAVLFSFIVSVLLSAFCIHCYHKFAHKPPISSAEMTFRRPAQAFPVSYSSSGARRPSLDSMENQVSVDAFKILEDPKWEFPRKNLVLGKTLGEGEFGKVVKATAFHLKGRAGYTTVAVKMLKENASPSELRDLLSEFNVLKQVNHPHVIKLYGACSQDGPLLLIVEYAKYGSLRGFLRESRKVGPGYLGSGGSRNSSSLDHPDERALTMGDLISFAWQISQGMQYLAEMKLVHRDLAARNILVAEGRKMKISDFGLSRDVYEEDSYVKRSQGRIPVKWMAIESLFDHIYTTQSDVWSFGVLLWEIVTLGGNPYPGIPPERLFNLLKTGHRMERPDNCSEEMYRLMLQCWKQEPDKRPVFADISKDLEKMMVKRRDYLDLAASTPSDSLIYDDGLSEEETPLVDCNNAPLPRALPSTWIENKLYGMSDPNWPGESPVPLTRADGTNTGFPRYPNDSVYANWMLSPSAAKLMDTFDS
Insulin-like growth factor 1 receptor, sequence (P08069 31-736 limits assumed): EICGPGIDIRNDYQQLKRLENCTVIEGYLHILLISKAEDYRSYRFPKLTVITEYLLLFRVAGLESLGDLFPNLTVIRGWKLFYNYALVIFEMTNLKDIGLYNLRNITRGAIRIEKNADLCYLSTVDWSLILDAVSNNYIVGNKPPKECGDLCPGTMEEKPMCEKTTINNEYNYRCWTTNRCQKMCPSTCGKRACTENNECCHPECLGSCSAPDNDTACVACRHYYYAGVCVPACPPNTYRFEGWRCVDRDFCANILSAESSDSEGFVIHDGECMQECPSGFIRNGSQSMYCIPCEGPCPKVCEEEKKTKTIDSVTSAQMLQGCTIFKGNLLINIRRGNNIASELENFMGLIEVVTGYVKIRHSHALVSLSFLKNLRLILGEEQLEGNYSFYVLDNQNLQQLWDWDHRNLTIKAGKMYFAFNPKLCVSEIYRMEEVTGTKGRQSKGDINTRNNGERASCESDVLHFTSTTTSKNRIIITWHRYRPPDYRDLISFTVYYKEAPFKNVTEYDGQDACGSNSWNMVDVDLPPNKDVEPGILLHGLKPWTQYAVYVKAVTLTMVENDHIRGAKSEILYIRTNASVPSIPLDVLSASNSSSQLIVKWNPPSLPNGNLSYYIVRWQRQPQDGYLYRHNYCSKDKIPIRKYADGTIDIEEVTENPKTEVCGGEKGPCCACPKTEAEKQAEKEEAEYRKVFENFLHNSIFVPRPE
Insulin-like growth factor 1 receptor, sequence (P08069 741-1367 limits assumed): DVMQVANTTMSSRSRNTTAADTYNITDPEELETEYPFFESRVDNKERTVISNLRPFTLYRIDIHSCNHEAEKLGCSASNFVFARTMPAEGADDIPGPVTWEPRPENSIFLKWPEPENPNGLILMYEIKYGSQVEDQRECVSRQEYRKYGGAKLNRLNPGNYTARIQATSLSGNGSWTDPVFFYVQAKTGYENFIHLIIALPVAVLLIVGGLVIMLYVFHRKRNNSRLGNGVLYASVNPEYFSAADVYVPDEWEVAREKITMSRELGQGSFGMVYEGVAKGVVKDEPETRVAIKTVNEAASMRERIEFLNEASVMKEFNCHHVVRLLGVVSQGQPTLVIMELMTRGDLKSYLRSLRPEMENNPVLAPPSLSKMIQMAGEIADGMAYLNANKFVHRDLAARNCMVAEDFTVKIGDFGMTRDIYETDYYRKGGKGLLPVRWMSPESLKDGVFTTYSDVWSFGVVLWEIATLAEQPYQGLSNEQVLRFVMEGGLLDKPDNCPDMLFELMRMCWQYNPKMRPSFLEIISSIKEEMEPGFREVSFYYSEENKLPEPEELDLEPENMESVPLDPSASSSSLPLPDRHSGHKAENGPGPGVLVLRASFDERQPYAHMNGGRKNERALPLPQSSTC
Insulin receptor, sequence (P06213 28-758 limits assumed): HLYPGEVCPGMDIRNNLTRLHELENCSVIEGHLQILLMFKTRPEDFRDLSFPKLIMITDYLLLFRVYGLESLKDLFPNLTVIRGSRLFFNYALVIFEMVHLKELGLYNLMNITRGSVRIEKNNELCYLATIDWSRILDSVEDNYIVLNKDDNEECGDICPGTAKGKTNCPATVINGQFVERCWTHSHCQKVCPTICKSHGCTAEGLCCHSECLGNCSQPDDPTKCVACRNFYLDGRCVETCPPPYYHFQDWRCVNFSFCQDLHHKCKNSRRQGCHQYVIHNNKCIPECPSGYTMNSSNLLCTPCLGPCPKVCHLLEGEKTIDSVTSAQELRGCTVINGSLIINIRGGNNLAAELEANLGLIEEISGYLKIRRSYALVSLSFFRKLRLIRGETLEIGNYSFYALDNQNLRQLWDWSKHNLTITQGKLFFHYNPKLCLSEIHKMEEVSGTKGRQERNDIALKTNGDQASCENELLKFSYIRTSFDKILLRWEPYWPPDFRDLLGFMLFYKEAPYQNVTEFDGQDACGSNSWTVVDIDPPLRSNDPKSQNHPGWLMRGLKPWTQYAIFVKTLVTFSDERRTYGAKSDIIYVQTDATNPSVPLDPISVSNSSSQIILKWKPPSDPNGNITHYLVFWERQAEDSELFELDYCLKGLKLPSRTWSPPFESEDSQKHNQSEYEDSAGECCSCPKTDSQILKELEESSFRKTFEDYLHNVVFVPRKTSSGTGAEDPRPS
Insulin receptor, sequence (P06213 763-1382 limits assumed): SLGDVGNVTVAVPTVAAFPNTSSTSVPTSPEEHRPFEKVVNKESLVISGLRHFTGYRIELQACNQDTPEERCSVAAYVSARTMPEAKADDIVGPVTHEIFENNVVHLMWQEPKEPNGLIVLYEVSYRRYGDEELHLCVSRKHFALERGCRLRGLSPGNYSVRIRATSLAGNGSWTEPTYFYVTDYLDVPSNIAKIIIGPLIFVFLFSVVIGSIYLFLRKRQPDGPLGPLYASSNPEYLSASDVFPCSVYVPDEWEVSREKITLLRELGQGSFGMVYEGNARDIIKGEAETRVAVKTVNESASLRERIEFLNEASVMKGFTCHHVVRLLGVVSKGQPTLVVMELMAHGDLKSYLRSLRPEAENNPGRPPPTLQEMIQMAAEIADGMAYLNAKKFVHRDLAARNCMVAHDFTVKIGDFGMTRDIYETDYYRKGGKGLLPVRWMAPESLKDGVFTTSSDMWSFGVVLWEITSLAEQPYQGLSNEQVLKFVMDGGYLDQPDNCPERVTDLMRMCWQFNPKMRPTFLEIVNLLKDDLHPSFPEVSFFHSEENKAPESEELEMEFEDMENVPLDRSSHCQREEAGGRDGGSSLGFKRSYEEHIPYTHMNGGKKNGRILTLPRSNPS

`Nc1cc(Oc2ccc3c(C(=O)Nc4cccc(C(F)(F)F)c4)cccc3c2)ncn1`: the half-life in series [1] is 10.1 h.

`O=C(Nc1cccc(C(F)(F)F)c1)c1cccc2cc(Oc3cc(CO)ncn3)ccc12` [BFH-772]: the IC50 is 0.0046 µM in series [2]; 0.03 µM in series [6]; above 0.5 µM in series [7]; above 0.5 µM on Insulin receptor; above 0.5 µM in series [8]. Further, the inhibition entry in series [3] and in series [4] was “Active” throughout. For the same compound, the clearance in [5] is 0.18 L/h/kg. The time of peak concentration (Tmax) in [9] is 2 h. The result in the series with Mus musculus [10] and in the series with Mus musculus [11] was Active. Further, in the series on B16-BL6, the T/C was found to be 0.73.

The compound `Nc1nccc(Oc2ccc3c(C(=O)Nc4ccc(F)c(C(F)(F)F)c4)cccc3c2)n1` had a half-life in [1] of 4.5 h. The result with Mus musculus [10], with Mus musculus [11], in the series on BN472 cell [15] and in the series with BN472 cell [16] was Active. Also, the Activity in the series listed under Mus musculus [12] is on record as 61%. For the same compound, the T/C in the series filed under Mus musculus [13] amounted to 0.34; in [14] it was 5.6; in series [17], 0.028.

On to `Nc1nccc(Oc2ccc3c(C(=O)Nc4cccc(C(F)(F)F)c4)cccc3c2)n1`, for which the IC50 in series [2] is 0.0042 µM; in series [6], 0.03 µM; in [7], above 0.5 µM; against Insulin receptor, above 0.5 µM; in [8] it was above 0.5 µM. Besides, the inhibition result in series [3] and in series [4] was “Active” each time. In series [18], the Cmax/dose turned out to be 0.28 µM. The T/C in [14] was determined as 35.5.
